In ChEMBL document CHEMBL5724801, “EUbOPEN Chemogenomics Library - Multiplex” (2024):
Where “and” joins values, the source holds several entries; their conditions need not be identical. Equal entries are not always repeated.

Test system: HEK-293T
Experiment: Multiplex assay against HEK293T
Format: toxicity, cell-based
Conditions: human
Procedure, shortened: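 With compound added, live cells were imaged on a CQ1 microscope at 37°C and 5% CO2; staining with Hoechst33342, BioTracker Green Microtubule Cytoskeleton Dye, MitoTracker Red and Annexin V Alexa Fluor 680 had been done at seeding. The CellPathfinder machine-learning gating scheme split cells into Hoechst high-intensity objects or normal cells, normal cells into healthy, pyknosed or fragmented nuclei, and pyknosed cells into mitotic or apoptotic. The tubulin, mitochondrial-mass and membrane-permeability phenotypes are per cents of healthy-nucleus cells.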

[1] = 12 h, 1 µM, compound concentration 1 uM
[2] = 12 h, 10 µM, compound concentration 10 uM
[3] = 24 h, 1 µM, compound concentration 1 uM
[4] = 24 h, 10 µM, compound concentration 10 uM
[5] = 48 h, 1 µM, compound concentration 1 uM
[6] = 48 h, 10 µM, compound concentration 10 uM

## O=C(CCCc1ccccc1)Nc1nc2ccccc2c(=O)s1
[1]
  Population Apoptotic (%): 30% and 43%
  Population Fragmented Nuclei (%): 4% and 7%
  Population Healthy Nuclei (%): 83% and 74%
  Population Hoechst High Intensity Objects (%): 6% and 13%
  Population Membrane Permeable-Phenotype (%): 0%
  Population Mitochondria Different-Phenotype (%): 37% and 63%
  Population Mitotic Cells (%): 70% and 56%
  Population Normal (%): 93% and 86%
  Population Pyknosed Nuclei (%): 11% and 17%
  Population Tubulin-Different-Phenotype (%): 32% and 36%
  Total Cell Count: 372 and 267
[2]
  Population Apoptotic (%): 30% and 44%
  Population Fragmented Nuclei (%): 10% and 7%
  Population Healthy Nuclei (%): 80% and 74%
  Population Hoechst High Intensity Objects (%): 9% and 27%
  Population Membrane Permeable-Phenotype (%): 0%
  Population Mitochondria Different-Phenotype (%): 47% and 68%
  Population Mitotic Cells (%): 69% and 55%
  Population Normal (%): 90% and 72%
  Population Pyknosed Nuclei (%): 9% and 17%
  Population Tubulin-Different-Phenotype (%): 27% and 26%
  Total Cell Count: 555 and 371
[3]
  Population Apoptotic (%): 20% and 45%
  Population Fragmented Nuclei (%): 8% and 9%
  Population Healthy Nuclei (%): 81% and 78%
  Population Hoechst High Intensity Objects (%): 5% and 8%
  Population Membrane Permeable-Phenotype (%): 1% and 0%
  Population Mitochondria Different-Phenotype (%): 21% and 38%
  Population Mitotic Cells (%): 79% and 54%
  Population Normal (%): 94% and 91%
  Population Pyknosed Nuclei (%): 10% and 12%
  Population Tubulin-Different-Phenotype (%): 15% and 13%
  Total Cell Count: 538 and 370
[4]
  Population Apoptotic (%): 33% and 52%
  Population Fragmented Nuclei (%): 10% and 8%
  Population Healthy Nuclei (%): 80%
  Population Membrane Permeable-Phenotype (%): 0%
  Population Mitochondria Different-Phenotype (%): 38% and 47%
  Population Mitotic Cells (%): 66% and 47%
  Population Normal (%): 93% and 75%
  Population Pyknosed Nuclei (%): 9% and 11%
  Population Tubulin-Different-Phenotype (%): 29% and 20%
  Total Cell Count: 661 and 444
[5]
  Population Apoptotic (%): 20% and 38%
  Population Fragmented Nuclei (%): 11% and 10%
  Population Healthy Nuclei (%): 82% and 80%
  Population Hoechst High Intensity Objects (%): 2% and 4%
  Population Membrane Permeable-Phenotype (%): 1% and 0%
  Population Mitochondria Different-Phenotype (%): 15% and 28%
  Population Mitotic Cells (%): 79% and 61%
  Population Normal (%): 97% and 95%
  Population Pyknosed Nuclei (%): 6% and 8%
  Population Tubulin-Different-Phenotype (%): 11% and 13%
  Total Cell Count: 820 and 534
[6]
  Population Fragmented Nuclei (%): 14% and 13%
  Population Healthy Nuclei (%): 79% and 77%
  Population Hoechst High Intensity Objects (%): 4% and 11%
  Population Membrane Permeable-Phenotype (%): 0% and 1%
  Population Mitochondria Different-Phenotype (%): 21% and 30%
  Population Mitotic Cells (%): 77% and 31%
  Population Normal (%): 95% and 88%
  Population Pyknosed Nuclei (%): 6% and 9%
  Population Tubulin-Different-Phenotype (%): 16%
  Total Cell Count: 984 and 567

## CN(C)CCCc1cc(C(=O)Nc2ccc(-c3ccncc3)cc2)ccc1O.Cl.Cl
[1]
  Population Apoptotic (%): 27% and 37%
  Population Fragmented Nuclei (%): 5%
  Population Healthy Nuclei (%): 79% and 82%
  Population Hoechst High Intensity Objects (%): 9% and 8%
  Population Membrane Permeable-Phenotype (%): 0%
  Population Mitochondria Different-Phenotype (%): 48% and 58%
  Population Mitotic Cells (%): 72% and 62%
  Population Normal (%): 90% and 91%
  Population Pyknosed Nuclei (%): 14% and 11%
  Population Tubulin-Different-Phenotype (%): 37% and 14%
  Total Cell Count: 358 and 367
[2]
  Population Apoptotic (%): 31% and 60%
  Population Fragmented Nuclei (%): 10% and 11%
  Population Healthy Nuclei (%): 81% and 77%
  Population Hoechst High Intensity Objects (%): 6% and 9%
  Population Membrane Permeable-Phenotype (%): 0% and 2%
  Population Mitochondria Different-Phenotype (%): 49% and 63%
  Population Mitotic Cells (%): 68% and 39%
  Population Normal (%): 93% and 90%
  Population Pyknosed Nuclei (%): 7% and 11%
  Population Tubulin-Different-Phenotype (%): 33%
  Total Cell Count: 460 and 391
[3]
  Population Apoptotic (%): 25%
  Population Fragmented Nuclei (%): 11% and 9%
  Population Healthy Nuclei (%): 78% and 83%
  Population Hoechst High Intensity Objects (%): 5%
  Population Membrane Permeable-Phenotype (%): 1% and 0%
  Population Mitochondria Different-Phenotype (%): 26% and 32%
  Population Mitotic Cells (%): 74% and 75%
  Population Normal (%): 94%
  Population Pyknosed Nuclei (%): 10% and 6%
  Population Tubulin-Different-Phenotype (%): 21% and 9%
  Total Cell Count: 542 and 486
[4]
  Population Apoptotic (%): 32% and 47%
  Population Fragmented Nuclei (%): 12% and 15%
  Population Healthy Nuclei (%): 77% and 74%
  Population Hoechst High Intensity Objects (%): 5% and 15%
  Population Membrane Permeable-Phenotype (%): 0%
  Population Mitochondria Different-Phenotype (%): 38% and 48%
  Population Mitotic Cells (%): 67% and 52%
  Population Normal (%): 94% and 84%
  Population Pyknosed Nuclei (%): 9%
  Population Tubulin-Different-Phenotype (%): 23% and 19%
  Total Cell Count: 588 and 505
[5]
  Population Apoptotic (%): 23% and 21%
  Population Fragmented Nuclei (%): 11% and 16%
  Population Healthy Nuclei (%): 81% and 75%
  Population Hoechst High Intensity Objects (%): 2% and 5%
  Population Membrane Permeable-Phenotype (%): 2% and 1%
  Population Mitochondria Different-Phenotype (%): 19% and 24%
  Population Mitotic Cells (%): 76% and 78%
  Population Normal (%): 97% and 94%
  Population Pyknosed Nuclei (%): 6% and 8%
  Population Tubulin-Different-Phenotype (%): 14% and 13%
  Total Cell Count: 814 and 596
[6]
  Population Apoptotic (%): 29% and 58%
  Population Fragmented Nuclei (%): 17% and 15%
  Population Healthy Nuclei (%): 75% and 76%
  Population Hoechst High Intensity Objects (%): 5% and 11%
  Population Membrane Permeable-Phenotype (%): 1% and 0%
  Population Mitochondria Different-Phenotype (%): 21% and 35%
  Population Mitotic Cells (%): 70% and 41%
  Population Normal (%): 94% and 88%
  Population Pyknosed Nuclei (%): 6% and 7%
  Population Tubulin-Different-Phenotype (%): 13% and 20%
  Total Cell Count: 883 and 641
